Test results: ChEMBL document CHEMBL1132480, “Synthesis, acid-base behavior, and binding properties of 6-modified myo-inositol 1,4,5-tris(phosphate)s” (J Med Chem, 1999)

How the values were obtained:
[1] = Equilibrium constant (K3) of the compound.; type: ADME
Summary of the method: (§1)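 Stepwise macroscopic protonation constants measured over pH 2.5–10, where each phosphate has one titratable proton. Observed NMR chemical shifts were treated as weighted averages of the shifts of the protonated and deprotonated species.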

[2] = Equilibrium constant (K1) of the compound.; type: ADME; summary of the method: as §1
[3] = Equilibrium constant (K2) of the compound.; type: ADME; summary of the method: as §1
[4] = Equilibrium constant (K4) of the compound.; type: ADME; summary of the method: as §1
[5] = target: Inositol 1,4,5-trisphosphate-gated calcium channel ITPR3 (Bos taurus, UniProt Q8WN95); assay: Binding affinity against Inositol 1,4,5-trisphosphate receptor on bovine adrenal cortex microsomes.
Sequence of Inositol 1,4,5-trisphosphate-gated calcium channel ITPR3 (Q8WN95 whole entry): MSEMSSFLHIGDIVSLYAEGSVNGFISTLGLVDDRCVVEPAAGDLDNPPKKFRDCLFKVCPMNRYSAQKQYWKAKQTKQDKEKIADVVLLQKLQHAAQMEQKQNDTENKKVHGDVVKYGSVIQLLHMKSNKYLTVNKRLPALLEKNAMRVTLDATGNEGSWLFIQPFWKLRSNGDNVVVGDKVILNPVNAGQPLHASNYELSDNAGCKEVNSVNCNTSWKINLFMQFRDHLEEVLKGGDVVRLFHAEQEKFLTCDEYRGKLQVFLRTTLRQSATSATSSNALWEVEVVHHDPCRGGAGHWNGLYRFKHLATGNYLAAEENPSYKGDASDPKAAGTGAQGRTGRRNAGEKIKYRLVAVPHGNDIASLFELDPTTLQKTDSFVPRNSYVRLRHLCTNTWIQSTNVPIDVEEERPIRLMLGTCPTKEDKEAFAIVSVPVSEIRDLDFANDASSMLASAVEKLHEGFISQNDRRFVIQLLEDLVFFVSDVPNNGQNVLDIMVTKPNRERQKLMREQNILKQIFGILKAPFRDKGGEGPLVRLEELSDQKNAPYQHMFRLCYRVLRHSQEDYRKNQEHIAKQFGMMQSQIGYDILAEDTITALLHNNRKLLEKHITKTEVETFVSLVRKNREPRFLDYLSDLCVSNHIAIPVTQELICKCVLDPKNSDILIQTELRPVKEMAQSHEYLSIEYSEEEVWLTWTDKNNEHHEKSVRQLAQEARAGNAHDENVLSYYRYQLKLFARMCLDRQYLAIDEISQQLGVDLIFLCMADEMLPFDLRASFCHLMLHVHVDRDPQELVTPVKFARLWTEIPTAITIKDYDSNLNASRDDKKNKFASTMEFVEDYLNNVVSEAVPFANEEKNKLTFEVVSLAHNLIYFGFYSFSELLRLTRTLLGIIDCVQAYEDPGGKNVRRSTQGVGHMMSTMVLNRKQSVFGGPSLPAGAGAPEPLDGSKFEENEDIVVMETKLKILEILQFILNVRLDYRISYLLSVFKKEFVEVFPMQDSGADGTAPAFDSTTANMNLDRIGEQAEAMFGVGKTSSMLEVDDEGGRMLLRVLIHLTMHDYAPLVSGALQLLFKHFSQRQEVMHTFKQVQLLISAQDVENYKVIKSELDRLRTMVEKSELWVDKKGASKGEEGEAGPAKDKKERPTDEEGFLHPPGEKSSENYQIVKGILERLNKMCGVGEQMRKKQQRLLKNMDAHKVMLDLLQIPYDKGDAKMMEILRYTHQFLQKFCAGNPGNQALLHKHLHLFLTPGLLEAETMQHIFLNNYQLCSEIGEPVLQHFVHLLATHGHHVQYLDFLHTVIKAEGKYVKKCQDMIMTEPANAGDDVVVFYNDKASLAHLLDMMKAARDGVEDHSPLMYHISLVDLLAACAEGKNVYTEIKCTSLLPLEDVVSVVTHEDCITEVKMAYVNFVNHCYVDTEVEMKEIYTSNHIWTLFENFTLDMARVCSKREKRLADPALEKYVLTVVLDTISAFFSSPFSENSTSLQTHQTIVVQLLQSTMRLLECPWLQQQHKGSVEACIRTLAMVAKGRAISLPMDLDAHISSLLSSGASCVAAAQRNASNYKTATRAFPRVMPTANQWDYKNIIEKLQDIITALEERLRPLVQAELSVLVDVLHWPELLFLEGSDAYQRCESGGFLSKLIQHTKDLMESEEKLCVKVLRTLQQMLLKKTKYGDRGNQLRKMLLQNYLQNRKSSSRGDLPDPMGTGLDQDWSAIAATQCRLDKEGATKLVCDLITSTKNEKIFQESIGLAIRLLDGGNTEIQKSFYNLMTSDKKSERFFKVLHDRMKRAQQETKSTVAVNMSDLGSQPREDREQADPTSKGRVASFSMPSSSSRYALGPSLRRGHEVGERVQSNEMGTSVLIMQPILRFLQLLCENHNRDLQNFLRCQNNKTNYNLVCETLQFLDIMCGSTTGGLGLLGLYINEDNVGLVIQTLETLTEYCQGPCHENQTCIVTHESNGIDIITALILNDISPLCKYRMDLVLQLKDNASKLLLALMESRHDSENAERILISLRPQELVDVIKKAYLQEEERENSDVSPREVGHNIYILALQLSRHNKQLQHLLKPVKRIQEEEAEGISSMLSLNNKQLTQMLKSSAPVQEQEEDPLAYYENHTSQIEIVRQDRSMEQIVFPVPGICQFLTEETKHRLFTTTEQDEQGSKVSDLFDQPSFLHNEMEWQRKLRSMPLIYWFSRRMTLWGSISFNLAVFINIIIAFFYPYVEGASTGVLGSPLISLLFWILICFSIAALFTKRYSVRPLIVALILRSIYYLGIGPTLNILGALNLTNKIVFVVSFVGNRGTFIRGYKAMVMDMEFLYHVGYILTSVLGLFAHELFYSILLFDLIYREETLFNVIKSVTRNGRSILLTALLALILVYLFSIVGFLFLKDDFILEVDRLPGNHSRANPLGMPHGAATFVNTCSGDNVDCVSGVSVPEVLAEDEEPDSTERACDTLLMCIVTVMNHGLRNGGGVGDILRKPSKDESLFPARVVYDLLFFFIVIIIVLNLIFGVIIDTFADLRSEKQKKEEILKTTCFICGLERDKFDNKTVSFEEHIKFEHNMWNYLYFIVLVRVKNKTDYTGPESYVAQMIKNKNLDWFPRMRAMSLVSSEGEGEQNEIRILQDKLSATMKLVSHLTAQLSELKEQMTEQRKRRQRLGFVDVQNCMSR

Row | SMILES | Log K3 [1] | Log K1 [2] | Log K2 [3] | Log K4 [4] | IC50 [5]
1 | O=P(O)(O)O[C@@H]1[C@H](O)[C@H](O)[C@@H](OP(=O)(O)O)[C@H](OP(=O)(O)O)[C@H]1O [INS(1,4,5)P3] | 5.31 | 7.85 | 6.4 | – | –
2 | N[C@@H]1[C@@H](OP(=O)(O)O)[C@H](OP(=O)(O)O)[C@@H](O)[C@@H](O)[C@H]1OP(=O)(O)O | 5.58 | 10.69 | 7.35 | 4.62 | 5000 nM
3 | O=P(O)(O)O[C@@H]1CC[C@@H](OP(=O)(O)O)[C@H](OP(=O)(O)O)C1 | – | – | – | – | 3900 nM
4 | O=P(O)(O)O[C@@H]1[C@H](O)[C@H](O)[C@@H](OP(=O)(O)O)[C@H](OP(=O)(O)O)[C@H]1F | 5.56 | 8.76 | 6.64 | – | 2000 nM
5 | O=P(O)(O)O[C@@H]1[C@H](O)[C@H](O)[C@@H](OP(=O)(O)O)[C@H](OP(=O)(O)O)[C@@H]1O | 5.4 | 8.01 | 6.39 | – | –
6 | O=P(O)(O)O[C@@H]1[C@@H](O)[C@@H](O)[C@@H](OP(=O)(O)O)C[C@H]1OP(=O)(O)O | 5.53 | 8.3 | 6.65 | – | 1000 nM
